Measurements: ChEMBL document CHEMBL1129250, “Interaction of 1,4-dihydropyridine and pyridine derivatives with adenosine receptors: selectivity for A3 receptors” (J Med Chem, 1996)

Legend:
Adenosine receptor A2a = Adenosine receptor A2a (Rattus norvegicus, UniProt P30543); assay: Displacement of [3H]-CGS- 21680 binding to Adenosine A2A receptor in rat striatal membranes; assay type: cell membranes, Membrane
In short: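 Adenosine deaminase (3 units/mL) present during preparation, 30 min preincubation at 30 °C and incubation. At least five competitor concentrations over 3 orders of magnitude.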

[1] = molecular target: Adenosine receptor A2a (Rattus norvegicus) (UniProt P30543); assay: Displacement of [3H]-CGS- 21680 from Adenosine A2A receptor in rat striatal membranes; assay type: cell membranes; conditions: Membrane, concentration not given here
Chain of Adenosine receptor A2a (Rattus norvegicus) (P30543 whole entry): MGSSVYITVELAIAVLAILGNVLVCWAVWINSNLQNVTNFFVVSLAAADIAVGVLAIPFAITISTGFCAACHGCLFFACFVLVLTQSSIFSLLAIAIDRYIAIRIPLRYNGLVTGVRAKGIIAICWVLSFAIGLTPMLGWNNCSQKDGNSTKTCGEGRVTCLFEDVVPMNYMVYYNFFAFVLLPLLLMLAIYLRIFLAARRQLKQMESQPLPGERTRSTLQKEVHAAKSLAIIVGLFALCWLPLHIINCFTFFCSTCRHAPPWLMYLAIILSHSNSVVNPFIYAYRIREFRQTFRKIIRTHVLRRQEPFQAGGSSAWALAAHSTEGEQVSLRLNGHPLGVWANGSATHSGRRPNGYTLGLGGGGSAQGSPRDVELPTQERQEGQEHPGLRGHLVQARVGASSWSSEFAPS
In short: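 Rat striatal membranes with [3H]CGS 21680. Adenosine deaminase (3 units/mL) present during preparation, 30 min preincubation at 30 °C and incubation. At least five competitor concentrations over 3 orders of magnitude.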

[2] = molecular target: T1, Voltage-gated L-type calcium channel (Rattus norvegicus, UniProt P22002+Q02485+P27732); assay: Inhibition of [3H]isradipine binding to L-type [Ca2+] channel of rat brain membranes; assay type: cell membranes, Membrane
In short: (§1)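 Rat brain membranes (~100 μg protein) incubated 1 h at 25 °C with 0.1 nM [3H]isradipine and varying competitor in 50 mM Tris, pH 7.4. Nonspecific binding with 10 μM nitrendipine.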

Adenosine receptor A3 [3] = molecular target: T2, Adenosine receptor A3 (Homo sapiens, UniProt P0DMS8); assay: Displacement of [125]AB-MECA binding to human Adenosine A3 receptor expressed in HEK cells; assay type: cell-based, HEK293
T2 sequence (P0DMS8 whole entry): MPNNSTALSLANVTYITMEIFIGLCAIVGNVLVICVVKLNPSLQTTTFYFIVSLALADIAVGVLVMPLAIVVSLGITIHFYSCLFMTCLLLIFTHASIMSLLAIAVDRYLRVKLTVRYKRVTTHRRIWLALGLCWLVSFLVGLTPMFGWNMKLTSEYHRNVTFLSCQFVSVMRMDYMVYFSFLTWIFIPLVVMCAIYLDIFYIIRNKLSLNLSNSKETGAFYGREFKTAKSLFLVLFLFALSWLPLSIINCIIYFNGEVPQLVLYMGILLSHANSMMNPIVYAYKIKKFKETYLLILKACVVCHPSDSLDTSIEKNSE

Adenosine receptor A1 = molecular target: T3, Adenosine receptor A1 (Rattus norvegicus, UniProt P25099); assay: (§2) Displacement of [3H](R)-PIA binding to Adenosine A1 receptor in rat brain membranes; assay type: cell membranes
T3 sequence (P25099 whole entry): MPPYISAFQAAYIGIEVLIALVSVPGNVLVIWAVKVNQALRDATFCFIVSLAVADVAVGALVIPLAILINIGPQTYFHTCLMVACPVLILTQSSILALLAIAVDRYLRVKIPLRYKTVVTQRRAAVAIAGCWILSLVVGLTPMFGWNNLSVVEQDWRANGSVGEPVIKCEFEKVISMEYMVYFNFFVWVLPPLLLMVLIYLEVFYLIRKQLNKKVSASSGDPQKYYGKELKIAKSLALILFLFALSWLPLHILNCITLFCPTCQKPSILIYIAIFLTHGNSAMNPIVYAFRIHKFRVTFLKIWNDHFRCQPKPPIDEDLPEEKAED

[4] = molecular target: T4, Adenosine receptor A3 (Rattus norvegicus) (UniProt P28647); assay: Inhibition of adenylyl cyclase by A3 agonist IB-MECA(10e-6M) in CHO cell membranes expressing rat Adenosine A3 receptor; assay type: functional, cell-based
T4 sequence (whole entry): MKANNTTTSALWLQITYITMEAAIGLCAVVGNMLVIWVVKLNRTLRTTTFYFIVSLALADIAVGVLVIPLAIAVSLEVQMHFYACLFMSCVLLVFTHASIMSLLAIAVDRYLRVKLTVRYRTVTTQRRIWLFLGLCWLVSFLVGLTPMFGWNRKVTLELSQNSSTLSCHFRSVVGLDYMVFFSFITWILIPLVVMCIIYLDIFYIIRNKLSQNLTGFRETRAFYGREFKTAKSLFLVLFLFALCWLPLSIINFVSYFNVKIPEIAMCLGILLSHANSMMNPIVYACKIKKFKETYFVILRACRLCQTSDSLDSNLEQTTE
In short: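 Membranes from CHO cells stably expressing rat A3 receptor. Stimulated with 1 μM forskolin and [α-32P]ATP. Test compounds at 10 μM against the stated IB-MECA concentration. Stop buffer contained [3H]cyclic AMP. Reported as percent inhibition; significance by t-test.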

Adenosine receptor A3 [5] = molecular target: T5, Adenosine receptor A3 (Rattus norvegicus, UniProt P28647); assay: Binding affinity against rat Adenosine A3 receptor from CHO cells; assay type: cell-based
T5 sequence (P28647 whole entry): T4 sequence (whole entry)
In short: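 CHO cell membranes stably expressing cloned rat A3 receptor. Nonspecific binding defined with 100 μM R-PIA. Filtration assay. IC50 converted to Ki by Cheng–Prusoff.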

[6] = molecular target: T6, Equilibrative nucleoside transporter 1 (Rattus norvegicus, UniProt O54698); assay: Ability to displace radioligand from Na+ independent Adenosine transporter in rat
T6 sequence (O54698 whole entry): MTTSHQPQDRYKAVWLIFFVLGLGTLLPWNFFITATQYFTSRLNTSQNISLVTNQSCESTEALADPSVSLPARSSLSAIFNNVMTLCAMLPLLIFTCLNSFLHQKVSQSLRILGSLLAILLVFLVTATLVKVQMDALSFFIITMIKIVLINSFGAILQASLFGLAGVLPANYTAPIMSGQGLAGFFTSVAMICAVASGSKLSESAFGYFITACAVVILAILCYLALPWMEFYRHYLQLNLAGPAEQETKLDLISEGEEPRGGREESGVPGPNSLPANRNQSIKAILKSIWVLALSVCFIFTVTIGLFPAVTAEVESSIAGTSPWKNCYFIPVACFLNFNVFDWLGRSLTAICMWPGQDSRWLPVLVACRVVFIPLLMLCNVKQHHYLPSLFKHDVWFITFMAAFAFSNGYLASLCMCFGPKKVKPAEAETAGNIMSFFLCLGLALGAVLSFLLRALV
In short: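 Rat forebrain membranes incubated 30 min at 23 °C with 0.7 nM [3H]NBI and varying competitor concentrations in 50 mM Tris, pH 7.4. Ki or percent of specific binding displaced.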

[7] = molecular target: T7, Adenosine receptor A1 (Rattus norvegicus) (UniProt P25099); assay: as §2; assay type: cell membranes; conditions: concentration not given here
T7 sequence (whole entry): T3 sequence (P25099 whole entry)
In short: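 Rat cerebral cortex membranes with [3H]-(R)-PIA. Adenosine deaminase (3 units/mL) present during membrane preparation, during a 30 min preincubation at 30 °C and during incubation. Competitor at ≥5 concentrations spanning 3 log units, DMSO ≤2%.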

[8] = molecular target: T1, Voltage-gated L-type calcium channel; assay: Inhibition of [3H]-isradipine binding to L-type [Ca2+] channel of rat brain membranes; assay type: cell membranes, Membrane; in short: as §1

Chain of Adenosine receptor A2a (P30543 whole entry): as the sequence (P30543 whole entry) above

| SMILES | Ki (Adenosine receptor A2a; read-out: Ki) [µM] | further results |
| --- | --- | --- |
| CCCC1C(C(=O)OCC)=C(C)N=C(C)/C1=C(\O)OC (centres undefined) | 11.5 |  |
| CCO/C(O)=C1\C(C)=NC(C)=C(C(=O)OC)C1c1ccc(O)c(OC)c1 (centres undefined) | 56.8 |  |
| COCCO/C(O)=C1\C(C)=NC(C)=C(C(=O)OC)C1C (centres undefined) |  | inhibition [1]: 37% |
| COc1ccc(C2C=CNC=C2)cc1 | 71 |  |
| CCOC(=O)C1=C(c2ccccc2)N=C(C)/C(=C(/O)OCC)C1/C=C/c1ccccc1 (centres undefined) | 4.77 | Inhibition [2]: < 10% |
| CCOC(=O)C1=C(C)NC(C)=C(C(=O)OC)C1c1cccc([N+](=O)[O-])c1 (centres undefined) [NITRENDIPINE] | 23 | Ki (Adenosine receptor A3 [3]): 8.3 µM; Ki (Adenosine receptor A1): 8.96 µM |
| CCCCC1=C(C(=O)OCC)C(C)/C(=C(/O)OCC)C(C)=N1 (centres undefined) | 38 |  |
| CCO/C(O)=C1/C(C)=NC(C)=C(C(=O)OCCSc2ccccc2)C1C (centres undefined) | 7.1 |  |
| CO/C(O)=C1/C(C)=NC(C)=C(C(=O)OCc2ccccc2)C1C (centres undefined) | 9.72 |  |
| CCO/C(O)=C1\C(C)=NC(C)=C(C(=O)OC)C1CC (centres undefined) | 9.56 |  |
| CCOC(=O)C1=C(c2ccccc2)N=C(C)/C(=C(\O)OCC)C1C (stereo in doubt; 27) | 35.9 | Inhibition [2]: 17% |
| CCOC(=O)C1=C(c2ccccc2)N=C(C)/C(=C(\O)OCC)C1C (stereo in doubt; 30) | 28.4 | Inhibition [2]: < 10% |
| CCO/C(O)=C1\C(C)=NC(C)=C(C(=O)OC)C1c1ccccc1C(F)(F)F (centres undefined) | 20.7 |  |
| CCOC(=O)C1=C(C)NC(C)=C(C(=O)OC)C1C#Cc1ccccc1 (centres undefined) |  | Inhibition [2]: 23% |
| CCO/C(O)=C1\C(C)=NC(C)=C(C(=O)OC)C1CCc1ccccc1 (centres undefined) | 6.71 |  |
| CCO/C(O)=C1\C(C)=NC(C)=C(C(=O)OC)C1C (stereo in doubt; 1) | 46.1 |  |
| COC(=O)C1=C(C)NC(C)=C(C(=O)OCCN(C)Cc2ccccc2)C1c1cccc([N+](=O)[O-])c1 (centres undefined) [NICARDIPINE] |  | inhibition [4]: 27.2%; Ki (Adenosine receptor A3 [5]): 11 µM; Ki [6]: 5.36 µM |
| CCO/C(O)=C1\C(C)=NC(C)=C(C(=O)OC)C1c1ccc2c(c1)OCO2 (centres undefined) | 5.27 | Ki (Adenosine receptor A3 [3]): 4.58 µM; Ki (Adenosine receptor A1): 3.66 µM |
| CCOC(=O)C1=C(C)NC(C)=C(C(=O)OC)C1c1ccccc1 (centres undefined) | 2.74 |  |
| CCO/C(O)=C1\C(C)=NC(C)=C(C(=O)OC)C1c1ccc(OC)cc1 (centres undefined) | 12.7 |  |
| CCO/C(O)=C1\C(C)=NC(C)=C(C(=O)OC)C1c1ccc([N+](=O)[O-])cc1 (centres undefined) | 35.6 | inhibition [7]: 37% |
| CCOC(=O)C1=C(C)NC(C)=C(C(=O)OC)C1/C=C/c1ccccc1 (centres undefined) | 49.3 | Ki (Adenosine receptor A3 [3]): 0.67 µM; Ki (Adenosine receptor A3 [5]): 12.1 µM; Ki [8]: 0.694 µM; Ki (Adenosine receptor A1): 16.1 µM |
| CCO/C(O)=C1\C(C)=NC(C)=C(C(=O)OC)C1CC(C)CCC=C(C)C (centres undefined) | 23.1 |  |
| COC(=O)C1=C(C)NC(C)=C(C(=O)OCCCN2CCC(c3ccccc3)(c3ccccc3)CC2)[C@@H]1c1cccc([N+](=O)[O-])c1 [DEXNIGULDIPINE] |  | Ki (Adenosine receptor A2a): Not Active |
| CCO/C(O)=C1\C(C)=NC(C)=C(C(=O)OC)C1C (stereo in doubt; 29) | 8.96 |  |
